Screens deposited in PubChem by several laboratories.
sdo1 growth: growth rescue of sdo1-depleted yeast, primary screen, S. cerevisiae, bone marrow failure model. S. cerevisiae sdo1-depleted JHY4D growth rescue, OD600 30 h; stronger effect = higher value; pdr5 snq2 efflux-pump mutant strain. AID 817, 2007. z-score at 10 µM. 140,000 compounds, 0.21% hits;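 active = z-score above 3 at both the 24 hr and the 30 hr optical density reads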;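 also: z-score against mean and SD of all compound wells on the same plate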
sEH act: soluble epoxide hydrolase activators, primary screen, biochemical, human sEH; Bifunctional epoxide hydrolase 2 (Homo sapiens), P34913; purified human sEH enzymatic activity, activator screen; activation, % at 2 µM; 91,000 compounds, 0.04% hits; AID 717, 2007; in the data active = activation above about 37%
Target sequence (P34913 whole entry, looked up): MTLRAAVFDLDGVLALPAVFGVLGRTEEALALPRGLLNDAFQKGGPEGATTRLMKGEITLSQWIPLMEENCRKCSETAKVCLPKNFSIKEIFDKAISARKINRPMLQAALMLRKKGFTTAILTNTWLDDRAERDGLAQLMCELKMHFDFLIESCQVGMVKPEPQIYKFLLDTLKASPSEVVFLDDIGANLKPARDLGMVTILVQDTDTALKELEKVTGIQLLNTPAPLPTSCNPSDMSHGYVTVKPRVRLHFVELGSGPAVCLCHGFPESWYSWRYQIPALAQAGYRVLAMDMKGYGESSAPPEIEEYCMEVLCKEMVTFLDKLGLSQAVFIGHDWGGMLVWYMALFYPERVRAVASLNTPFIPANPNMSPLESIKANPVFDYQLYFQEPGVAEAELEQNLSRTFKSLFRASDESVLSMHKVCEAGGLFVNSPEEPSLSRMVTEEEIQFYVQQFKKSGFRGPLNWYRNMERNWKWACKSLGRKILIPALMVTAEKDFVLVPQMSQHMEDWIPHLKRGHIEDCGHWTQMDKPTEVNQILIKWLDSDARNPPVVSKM
sEH inhibitor: soluble epoxide hydrolase inhibitors, primary screen, biochemical, human sEH; 91,000 compounds, 0.34% hits; inhibition, % at 2 µM; AID 707, 2007; recombinant human sEH enzymatic activity assay; in the data active = inhibition above about 80%
Yeast lifespan up: compounds extending yeast replicative lifespan, primary screen, S. cerevisiae, OD615. S. cerevisiae growth with nicotinamide; deaD strain in restrictive glucose medium. inhibition of the nicotinamide effect, % at 10 µM. 130,000 compounds, 0.68% hits;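 active = inhibition above a set limit, placed 3 SD over the median of all compounds, cut at about 26% in these data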;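 also: 0% = nicotinamide-treated wells and 100% = cells grown without nicotinamide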
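Assay system: DeaD-strain S. cerevisiae. Medium: CSMM-D glucose medium, restrictive. Reagent: nicotinamide, 1.5 mM, co-present with compound. Compound: 10 µM single point, 0.25% DMSO. Schedule: culture preincubation 4 h, compound exposure 48 h, both 30 °C. Detection: absorbance at 615 nm.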
Yeast growth inh: growth inhibitors of yeast BB579 in restrictive medium, primary screen, yeast lifespan-shortening project, S. cerevisiae; OD615, 48 h; inhibition, % at 10 µM; 140,000 compounds, 0.51% hits; AID 804, 2007;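 active = inhibition above a set limit, 3 SD over the mean compound inhibition, cut at about 44% in these data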
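Test system: Saccharomyces cerevisiae DeaD strain BB579, replicative lifespan model yeast | Buffer or medium: Restrictive CSMM-D medium | Doses: One dose, 10 µM compound with 0.25% DMSO | Incubation: 48 h exposure, 30 °C | Detection: Culture absorbance at 615 nm | Control set: Amphotericin B at 10 µg/mL as positive control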
Measles CPE: compounds protecting cells from measles virus cytopathic effect, primary screen, measles RdRp inhibitor project, single point, MLSMR library, absorbance; Measles virus-infected cells, CPE protection; 140,000 compounds, 1.5% hits; AID 841, 2007; protection (pct of control), % at 4 µM; in the data active = protection mostly above about 24%, no sharp cut-off; inactive = mostly below about 26%
Active calls of the source: *. Compounds with a hit are over-represented: about 3% of the library has one in this group of screens.

Results for Cn1c(/N=C/c2c[nH]c3ccccc23)nc2ccccc21 ?
sdo1 growth: -0.28; sEH act: 3; sEH inhibitor: -1; Yeast lifespan up: -11; Yeast growth inh: 16; Measles CPE: 1

Results for Cc1cc(N2CCN(C(=O)c3ccco3)CC2)n2ncc(-c3ccccc3)c2n1 ?
sdo1 growth: -3.2; sEH act: 1; sEH inhibitor: -1; Yeast lifespan up: -16; Yeast growth inh: 98*; Measles CPE: 39*

Results for CC(C)(C)C1CCc2[nH]nc(C(=O)O)c2C1 (stereo not drawn) ?
sdo1 growth: 0.42; sEH act: -1; sEH inhibitor: -5; Yeast lifespan up: 62*; Yeast growth inh: -33; Measles CPE: 22

Results for Cc1cc(NC(=O)c2cc(CC(C)C)on2)no1 ?
sdo1 growth: 0.48; Yeast lifespan up: -12; Yeast growth inh: -4; Measles CPE: 16

What do the screens show for `CC(=O)C(C(C)=O)c1c(Cl)c(O)c(O)c2c(C(=O)c3ccccc3)coc12`?
sdo1 growth: -0.38; sEH act: 8; sEH inhibitor: -6; Yeast lifespan up: 37*; Yeast growth inh: -32; Measles CPE: 0

What do the screens show for `CCOC(=O)/C(=C\c1ccc(Cl)cc1)c1nc2sc(C)c(C)c2c(=O)[nH]1`?
sdo1 growth: -1.7; Yeast lifespan up: 32*; Yeast growth inh: -14; Measles CPE: 25

Results for Cc1ccc(OCCCC(=O)Nc2ccc(Br)cc2)cc1 ?
sdo1 growth: 0.81; sEH act: -79; sEH inhibitor: 79; Yeast lifespan up: -5; Yeast growth inh: -36; Measles CPE: 16

What do the screens show for `O=C(NC1CCCCC1)NC1CC2CCC(C1)N2Cc1nnnn1Cc1ccc2c(c1)OCO2` (stereo not drawn)?
sdo1 growth: 0.07; sEH act: -95; sEH inhibitor: 95*; Yeast lifespan up: -10; Yeast growth inh: -37; Measles CPE: 2

What do the screens show for `O=C(CSc1nncs1)Nc1ccc(Cl)cn1`?
sdo1 growth: 1.1; Yeast lifespan up: -4; Yeast growth inh: -23; Measles CPE: 14

What do the screens show for `CS(=O)(=O)N(Cc1ccc(C(=O)NCc2ccco2)cc1)c1ccccc1`?
sdo1 growth: 0.19; sEH act: -19; sEH inhibitor: 19; Yeast lifespan up: -27; Yeast growth inh: -14; Measles CPE: 34*

How did C/C(=N/NC(=O)c1cccs1)c1ccc(NC(=O)COc2ccc(Cl)cc2)cc1 do in these assays?
sdo1 growth: 0.03; sEH act: -9; sEH inhibitor: 11; Yeast lifespan up: -12; Yeast growth inh: -32; Measles CPE: 19

Results for COC(C(=O)Nc1ccc(S(=O)(=O)Nc2ccc(F)cc2)cc1)c1ccccc1 (stereo not drawn) ?
sdo1 growth: -0.57; Yeast lifespan up: 2; Yeast growth inh: -43; Measles CPE: 11

How did CCc1cccc(C)c1NC(=S)NCCc1c(C)[nH]c2ccc(C)cc12 do in these assays?
sdo1 growth: -1.8; Yeast lifespan up: 2; Yeast growth inh: 45*; Measles CPE: 10

What do the screens show for `Cc1ccc(NS(=O)(=O)c2ccc(OCC(=O)NCc3ccco3)cc2)cc1`?
sdo1 growth: 0.47; sEH act: -4; sEH inhibitor: 4; Yeast lifespan up: -15; Yeast growth inh: -16; Measles CPE: 53*

How did O=c1c2ccccc2nnn1CSc1nnc2sc3ccccc3n12 do in these assays?
sdo1 growth: 0.23; sEH act: 0; sEH inhibitor: 1; Yeast lifespan up: 12; Yeast growth inh: -32; Measles CPE: 41*

What do the screens show for `COc1cc(C)ccc1OCCOc1ccccc1Cl`?
sdo1 growth: -0.73; sEH act: 13; sEH inhibitor: -9; Yeast lifespan up: -10; Yeast growth inh: -32; Measles CPE: 4

Results for CC(C)NS(=O)(=O)c1ccc(OCC(=O)NCC2CCCO2)c(Cl)c1 (stereo not drawn) ?
sdo1 growth: 0.47; sEH act: -5; sEH inhibitor: 4; Yeast lifespan up: -8; Yeast growth inh: -27; Measles CPE: 1

Results for COc1ccc(COc2cc(-c3cccc(OC)c3)nc3ccc(N)cc23)cc1 ?
sdo1 growth: 0.37; Yeast lifespan up: -2; Yeast growth inh: -31; Measles CPE: 10

Results for CCCNC(=O)CCC(NS(=O)(=O)c1ccc(C)cc1)C(=O)NCCC (stereo not drawn) ?
sdo1 growth: 0.58; sEH act: 4; sEH inhibitor: -2; Yeast lifespan up: 80*; Yeast growth inh: -33; Measles CPE: 25

How did CCC(C)Cn1c(S(=O)(=O)O)nc2ccccc21 (stereo not drawn) do in these assays?
sdo1 growth: 1.6; sEH act: 1; sEH inhibitor: 0; Yeast lifespan up: -3; Yeast growth inh: -41; Measles CPE: 50*

How did CCOC(=O)C1C(=O)C(C(C)=O)C(=O)CC1CC(C)SCC (stereo not drawn) do in these assays?
sdo1 growth: 0.01; sEH act: -1; sEH inhibitor: -1; Yeast lifespan up: 93*; Yeast growth inh: -50; Measles CPE: 7

How did Cc1ccccc1C(=O)NNC(=S)NC(=O)c1ccccc1 do in these assays?
sdo1 growth: -0.46; Yeast lifespan up: 30*; Yeast growth inh: 27; Measles CPE: 11

What do the screens show for `CC(=O)N(c1ccccc1)c1ccc([N+](=O)[O-])cc1[N+](=O)[O-]`?
sdo1 growth: 0.05; Yeast lifespan up: 7; Yeast growth inh: 7; Measles CPE: 1

What do the screens show for `Nc1ccc(-n2nnnc2CN2CCOCC2)cc1`?
sdo1 growth: -0.02; Yeast lifespan up: 5; Yeast growth inh: -49; Measles CPE: 43*

How did Cc1cc(N2C(=O)C(=O)/C(=C(/O)c3ccc(F)cc3)C2c2cccc(Br)c2)no1 (stereo not drawn) do in these assays?
sdo1 growth: 0.1; Yeast lifespan up: 1; Yeast growth inh: -11; Measles CPE: 11

Results for COc1cccc(/C=C/C(=O)OCC(=O)NCc2ccco2)c1 ?
sdo1 growth: -0.32; Yeast lifespan up: -6; Yeast growth inh: -35; Measles CPE: 5

What do the screens show for `CCn1c(/C=N/c2nc3ccccc3n2C)nc2ccccc21`?
sdo1 growth: 0.45; sEH act: 3; sEH inhibitor: 0; Yeast lifespan up: 34*; Yeast growth inh: 1; Measles CPE: 12

How did O=C(CC1SCCNC1=O)Nc1cc(Cl)cc(Cl)c1 (stereo not drawn) do in these assays?
sdo1 growth: 0.09; sEH act: -5; sEH inhibitor: 5; Yeast lifespan up: -6; Yeast growth inh: -11; Measles CPE: 14

Results for Cc1ccc(/C=C2\SC(=S)N(C(Cc3ccccc3)C(=O)O)C2=O)cc1 (stereo not drawn) ?
sdo1 growth: -0.08; Yeast lifespan up: 8; Yeast growth inh: -48; Measles CPE: 5
